Experimental data taken from ChEMBL document CHEMBL4346761, “Microwave-Assisted Organic Synthesis, structure-activity relationship, kinetics and molecular docking studies of non-cytotoxic benzamide derivatives as selective butyrylcholinesterase inhibitors” (Bioorg Med Chem, 2019).
The source made the active and inactive calls. The calls are words filed in the database; no cut-off is given here.

Legend:
Cholinesterase [1] = target: T1, Cholinesterase (Equus caballus, UniProt P81908); assay: (§1) Inhibition of equine serum BChE using […] chloride as substrate preincubated for 15 mins followed by substrate addition and measured after 15 mins under dark condition by Ellman's method
In short: (§2)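 Modified Ellman assay. Equine serum BChE (51.732 mU) was preincubated 15 min at 25 °C with test compound (dissolved in methanol) in 100 mM sodium phosphate buffer, pH 8.0. Butyrylthiocholine chloride (0.5 mM) was added for 15 min in the dark, then DTNB (0.5 mM) was added. Absorbance was read at 412 nm and mean IC50 values were derived.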

Cholinesterase [2] = target: T1, Cholinesterase; assay: Mixed inhibition of equine serum BChE using varying levels of […] chloride as substrate by Lineweaver-Burk plot analysis
In short: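 Kinetics for BChE in the Ellman format with varied substrate. Inhibition mode was assigned from Lineweaver-Burk plots, secondary replots (slope vs inhibitor concentration) and Dixon plots. Apparent Km and Vmax were determined.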

[3] = target: Cholinesterase (Equus caballus) (UniProt P81908); assay: Inhibition of equine serum BChE using […] chloride as substrate preincubated for 15 mins followed by substrate addition and measured after 15 mins under dark condition by Ellman's method relative to control; design: concentration or dose not given beside the values; in short: as §2
[4] = target: Acetylcholinesterase (Electrophorus electricus) (UniProt O42275); assay: Inhibition of electric eel AChE using acetylthiocholine iodide as substrate preincubated for 15 mins followed by substrate addition and measured after 15 mins under dark condition by Ellman's method
In short: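 Modified Ellman assay. Electric eel AChE (0.002 mU) was preincubated 15 min at 25 °C with test compound (dissolved in methanol) in 100 mM sodium phosphate buffer, pH 8.0. Acetylthiocholine iodide (0.5 mM) and DTNB were added. After 15 min in the dark, absorbance was read at 412 nm.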

NIH3T3 [5] = assay: Cytotoxicity against mouse 3T3 cells at 1 to 30 uM measured after 48 hrs by MTT assay relative to control; type: cell-based; conditions: nih3t3, 48 h
In short: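 MTT colorimetric read-out. Cells seeded at 3x10^5 in 100 µL medium and left 24 h to attach. Medium then replaced with fresh medium plus test compound (1 to 30 µM). Incubated 48 h at 37 °C, 5% CO2, 90% humidity. MTT added, 4 h incubation. Formazan dissolved in DMSO, absorbance read at 540 nm. IC50 values calculated.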

[6] = target: Cholinesterase (Equus caballus) (UniProt P81908); assay: as §1; in short: as §2
Cholinesterase [7] = target: T1, Cholinesterase; assay: Uncompetitive inhibition of equine serum BChE using varying levels of […] chloride as substrate by Lineweaver-Burk plot analysis
NIH3T3 [8] = assay: Cytotoxicity against mouse 3T3 cells measured after 48 hrs by MTT assay; type: cell-based; conditions: NIH3T3, 48 h
In short: (§3)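 Cells seeded at 3x10^5 per well in medium and allowed to attach. After 24 h the medium was replaced with fresh medium plus test compound (1 to 30 µM). Plates were held 48 h at 37 °C, 5% CO2, 90% humidity. MTT was added for 4 h, formazan dissolved in DMSO, and absorbance read at 540 nm. IC50 values were calculated.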

NIH3T3 [9] = assay: Cytotoxicity against mouse 3T3 cells measured after 48 hrs by MTT assay relative to control; type: cell-based; conditions: nih3t3, 48 h; in short: as §3
[10] = target: Cholinesterase (Equus caballus) (UniProt P81908); assay: Potency index, ratio of donepezil IC50 to test compound IC50 for equine serum BChE

Sequence of Acetylcholinesterase (Electrophorus electricus) (O42275 24-633 limits assumed): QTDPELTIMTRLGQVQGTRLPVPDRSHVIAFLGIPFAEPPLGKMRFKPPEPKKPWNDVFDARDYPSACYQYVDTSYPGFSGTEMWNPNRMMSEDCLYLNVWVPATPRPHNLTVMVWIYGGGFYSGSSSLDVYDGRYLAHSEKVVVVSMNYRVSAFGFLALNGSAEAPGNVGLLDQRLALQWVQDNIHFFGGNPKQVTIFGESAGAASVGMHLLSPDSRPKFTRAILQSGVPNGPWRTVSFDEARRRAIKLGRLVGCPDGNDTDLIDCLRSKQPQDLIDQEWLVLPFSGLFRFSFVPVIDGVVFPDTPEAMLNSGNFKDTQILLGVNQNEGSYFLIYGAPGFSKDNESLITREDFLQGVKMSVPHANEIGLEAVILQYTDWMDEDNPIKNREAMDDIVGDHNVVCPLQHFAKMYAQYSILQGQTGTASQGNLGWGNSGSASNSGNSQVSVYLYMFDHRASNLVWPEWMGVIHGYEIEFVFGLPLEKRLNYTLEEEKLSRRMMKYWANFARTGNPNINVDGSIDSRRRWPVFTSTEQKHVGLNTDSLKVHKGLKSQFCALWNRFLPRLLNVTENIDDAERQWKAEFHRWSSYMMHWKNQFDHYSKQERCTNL
Sequence of Cholinesterase (Equus caballus) (P81908 whole entry): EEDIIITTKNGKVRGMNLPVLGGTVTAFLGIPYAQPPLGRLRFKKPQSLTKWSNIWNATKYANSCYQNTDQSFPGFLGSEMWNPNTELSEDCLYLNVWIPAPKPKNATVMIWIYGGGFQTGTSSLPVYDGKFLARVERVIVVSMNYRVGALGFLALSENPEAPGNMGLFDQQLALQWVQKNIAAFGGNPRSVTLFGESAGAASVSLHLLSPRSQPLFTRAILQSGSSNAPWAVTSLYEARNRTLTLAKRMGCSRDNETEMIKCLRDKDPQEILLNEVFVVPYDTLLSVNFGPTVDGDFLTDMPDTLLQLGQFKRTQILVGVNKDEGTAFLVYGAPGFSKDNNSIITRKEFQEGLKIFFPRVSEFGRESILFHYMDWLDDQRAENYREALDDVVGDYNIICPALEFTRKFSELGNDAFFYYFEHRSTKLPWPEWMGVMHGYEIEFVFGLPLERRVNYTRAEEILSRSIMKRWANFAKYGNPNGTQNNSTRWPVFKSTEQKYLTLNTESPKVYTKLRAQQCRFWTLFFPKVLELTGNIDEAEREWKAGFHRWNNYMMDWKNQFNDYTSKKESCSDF
T1 sequence (P81908 whole entry): as above

SMILES | IC50 (Cholinesterase [1]) | Ki (Cholinesterase [2]) | inhibition [3] | inhibition [4] | Activity (NIH3T3 [5]) | inhibition [6] | Ki (Cholinesterase [7]) | IC50 (NIH3T3 [8]) | Activity (NIH3T3 [9]) | Ratio IC50 [10]
COc1ccc(C(=O)Nc2c(Cl)cccc2Cl)cc1 | 11.3 µM | 18 µM | 90.7% | inactive | 32% |  |  |  |  | 
COc1cccc(C(=O)Nc2c(Cl)cccc2Cl)c1 | 5.5 µM | 13 µM | 95.2% | inactive | 14.8% |  |  |  |  | 
O=C(Nc1c(Cl)cccc1Cl)c1cccc([N+](=O)[O-])c1 |  |  |  | inactive | 41% | inactive |  |  |  | 
O=C(Nc1c(Cl)cccc1Cl)c1ccc(F)cc1F | 18.7 µM |  | 80.7% | inactive | 34% |  | 27.6 µM |  |  | 
O=C(Nc1c(Cl)cccc1Cl)c1ccccc1Br | 1.1 µM |  | 88% | inactive | 41% |  | 2.4 µM |  |  | 
O=C(Nc1c(Cl)cccc1Cl)c1c(F)cccc1F | 12.6 µM |  | 70.6% | inactive | 34% |  | 5.6 µM |  |  | 
Cc1ccc(C(=O)Nc2c(Cl)cccc2Cl)cc1[N+](=O)[O-] | 165 µM |  | 69.1% | inactive | 40% |  |  |  |  | 
COc1cc(C(=O)Nc2c(Cl)cccc2Cl)cc(OC)c1OC | 20.8 µM |  | 69.2% | inactive | 48% |  | 23.5 µM |  |  | 
CCOc1ccccc1C(=O)Nc1c(Cl)cccc1Cl | 6 µM |  | 112% | inactive | 15% |  |  |  |  | 
O=C(Nc1c(Cl)cccc1Cl)c1ccc(F)cc1 | 16.1 µM | 9.9 µM | 86.5% | inactive | 29% |  |  |  |  | 
C[C@@H]1C[C@@H]([C@H](O)CC2CC(=O)NC(=O)C2)C(=O)[C@@H](C)C1 [CYCLOHEXIMIDE] |  |  |  |  |  |  |  | 0.8 µM | 95% | 
O=C(Nc1c(Cl)cccc1Cl)c1ccc(Br)cc1 | 0.8 µM | 2.6 µM | 84% | inactive | 49% |  |  |  |  | 
O=C(Nc1c(Cl)cccc1Cl)c1ccccc1 | 1.3 µM | 4.4 µM | 100% | inactive | 33% |  |  |  |  | 10
